# CHT inh: inhibitors of human choline transporter CHT | AID 488975, 2010 | B-score at 10 µM | CHT-expressing cells, membrane potential dye, choline response; active compounds read low | hit rate 0.86% among 310,000;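 active = B-score over 3 SD under the library average, and starting fluorescence ratio not unusually high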;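 note: choline stimulus applied at its EC90 after an EC20 pre-addition; B-score computed on integrated fluorescence ratio after choline addition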
# Target sequence (Q9GZV3 whole entry, looked up): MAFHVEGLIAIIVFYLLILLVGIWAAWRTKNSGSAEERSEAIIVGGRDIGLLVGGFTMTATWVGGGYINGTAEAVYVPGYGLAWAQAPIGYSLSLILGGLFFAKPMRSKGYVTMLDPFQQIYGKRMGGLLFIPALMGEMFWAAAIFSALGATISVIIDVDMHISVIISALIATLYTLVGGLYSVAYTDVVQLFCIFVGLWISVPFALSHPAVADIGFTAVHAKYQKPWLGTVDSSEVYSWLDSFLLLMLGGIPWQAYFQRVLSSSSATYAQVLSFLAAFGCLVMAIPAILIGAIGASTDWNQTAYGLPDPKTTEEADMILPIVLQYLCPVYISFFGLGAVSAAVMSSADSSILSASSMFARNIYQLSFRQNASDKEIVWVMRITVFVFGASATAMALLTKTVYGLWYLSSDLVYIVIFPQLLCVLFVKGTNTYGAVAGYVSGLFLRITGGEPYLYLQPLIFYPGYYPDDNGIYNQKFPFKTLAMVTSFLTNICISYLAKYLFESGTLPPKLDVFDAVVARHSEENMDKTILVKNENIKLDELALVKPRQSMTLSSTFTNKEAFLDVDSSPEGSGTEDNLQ
# CHT allo act: CHT positive allosteric modulators, primary screen, cell-based, membrane potential dye, choline EC20; hit rate 0.49% among 310,000; CHT-expressing cells; active compounds read high; LV-AA mutant CHT in HEK293 cells; B-score at 10 µM;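 active = initial fluorescence not abnormally high and integrated response B-score, plate-corrected, over 3 SD above library mean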
# HSF-1 act: HSF-1 activators, primary screen, NIH3T3-HGL cells, MG132 stress, luminescence, single point; AID 504408, 2011; NIH3T3-HGL HSF-1 luciferase reporter, 8 h; 100% = twice DMSO control signal; hit rate 1.7% among 300,000; activation, % at 9 µM;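 active = mean replicate activation of at least 50% with a set share of replicates each reaching 50%; inconclusive = only one of those two conditions met; inactive = mean below 50% and too few replicates reaching it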;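 note: 0% = median of the neutral control wells and 100% = twice that signal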
# Hep lipid drop: inhibitors of hepatocyte lipid droplet formation, primary screen, imaging, high-throughput imaging, BODIPY stain | AML12 mouse hepatocytes, oleate lipid droplets | inhibition, % at 6.5 µM | hit rate 0.4% among 240,000 | AID 1656, 2009;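 active = lipid droplet intensity inhibited by at least 50%, with more than 500 cells counted; inconclusive = wells with under 300 cells, treated as cytotoxic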
#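 Technique: fluorescence imaging, 20x objective, two fields per well / Assay system: AML12 hepatocytes (mouse) / Measure: % inhibition of lipid droplet signal / Doses: 6.5 µM single-point dosing / Incubation: overnight exposure / Reagent: 100 µM oleic acid challenge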
# PHOSPHO1 block: PubChem AID 1565 | inhibition, % at 13.3 µM | recombinant PHOSPHO1, absorbance phosphatase assay | hit rate 1.1% among 290,000 | Phosphoethanolamine/phosphocholine phosphatase (Homo sapiens), Q8TCT1; in the data active = inhibition above about 60%
# HSF1 inh: HSF1 inhibitors in luciferase reporter cells, primary screen, cell-based, NIH3T3, luminescence. NIH3T3-HGL HSE-luciferase, MG132-induced, luminescence 8 h; active compounds read low. activity change, negative = inhibition, % at 7.5 µM (by protocol). hit rate 0.77% among 300,000;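 active = more than half of replicate wells show activity change below -50%, luminescence cut by over half; inconclusive = some wells, but at most half, below -50%; inactive = no replicate well below -50%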;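 note: luciferase reports HSF-1 transcriptional activity via heat shock element; 0% = median of DMSO wells and -100% = zero luminescence signal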
# Lipid drop inh: hepatocyte lipid droplet accumulation inhibitors, confirmation, imaging, AML12 mouse hepatocytes, single concentration, high-content; shares compounds with Hep lipid drop; BODIPY lipid droplet imaging; droplets induced with 100 µM oleic acid; inhibition, % at 5.2 µM; hit rate 65% among 870; AID 463183, 2010;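 active = inhibition of lipid droplet metric at least 50%, with more than 300 cells in each of four replicates; inconclusive = wells under 300 cells, flagged as toxic or low count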;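 note: plate controls were DMSO with oleic acid for no effect and 5 µM Triacsin-C for full effect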
# AML12 tox img: AML12 hepatocyte cytotoxicity, counter-screen for hepatic lipid droplet formation project, imaging, DAPI nuclear morphology imaging | shares compounds with Hep lipid drop | AML12 mouse hepatocytes; active compounds read high; cells fed 100 µM oleate overnight | z-score at 5 µM | hit rate 3% among 870 | AID 463200, 2010; in the data active = z-score above about 6.3;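 note: compound exposure lasted overnight at 37 °C before fixation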
# CHT block conf: CHT inhibitors, confirmation, cell-based, membrane potential dye, duplicate | shares compounds with CHT inh | AID 493221, 2011 | CHT activity remaining % of control (active compounds read low), % at 10 µM | hit rate 70% among 2,400 | CHT-expressing cells, choline membrane potential dye; LV-to-AA substituted CHT, HEK293 cells;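 active = choline transporter activity left, mean of duplicates at 10 µM, below buffer-only control mean minus 3 SD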;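 note: depolarization triggered by choline at its EC90 following an EC20 pre-addition; 0% = hemicholinium-3 full block and 100% = buffer-only control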
# HEK293 MPD ctr: membrane potential effects in parental HEK293, counter-screen for CHT inhibitor project, cell-based, membrane potential dye; shares compounds with CHT inh; membrane potential ratio readout (active if shifted either direction beyond buffer ±3SD; no single direction) at 10 µM; hit rate 4% among 2,400; choline response; active = decrease or increase beyond buffer ±3SD;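 note: parental cells lack the transporter so any hit is non-specific; ratio is peak minus trough fluorescence over baseline after EC90 choline challenge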
# An asterisk follows results filed as active; i = inactive; ? = inconclusive; . = not tested or not shown. An excerpt weighted towards active compounds, which were near 4.9% of everything screened.
SMILES,CHT inh,CHT allo act,HSF-1 act,Hep lipid drop,PHOSPHO1 block,HSF1 inh,CHT block conf,HEK293 MPD ctr,others
Cc1cc(OCC(=O)Nc2c(C)n(C)n(-c3ccccc3)c2=O)c2c3c(c(=O)oc2c1)CCC3,.,.,.,.,14,.,.,.,
CC1CCC/C=C/C2CC(O)CC2C(O)/C=C/C(=O)O1 (configuration not stated),-6.6*,i,-42,110*,17,-34,46%*,i,Lipid drop inh=114*;AML12 tox img=17*
O=C(O)c1ccc(-[n+]2c(-c3ccccc3)cc(-c3ccccc3)cc2-c2ccccc2)cc1,i,i,-7,.,.,-10,.,.,
CCN(CC)S(=O)(=O)c1cc(NC(=O)C(C)N2CC=C(c3ccccc3)CC2)ccc1C (configuration not stated),i,i,20,-13,-85,4,.,.,
O=C1NC(=O)C(=Cc2coc3ccc(O)cc3c2=O)C(=O)N1,-6.3*,i,7,9,-2,0,60%*,i,
CC(Cc1ccccc1)NCc1ccccc1O (configuration not stated),i,i,2,-6,16,-3,.,.,
COC(=O)C1CN(C#N)N(c2ccc(Cl)cc2)C12c1ccccc1-c1ccccc12 (configuration not stated),i,i,-95,131*,1,-95*,.,.,Lipid drop inh=?;AML12 tox img=36*
Cc1ccc2c(c1)[C@@H]1CN(C)CC[C@@H]1N2C(=O)Nc1cccc(C(F)(F)F)c1,-7.2*,i,14,0,7,6,26%*,i,
COc1cccc(C2CC3C(=O)C=CC2N3Cc2ccccc2)c1 (configuration not stated),-5.3*,i,-9,-22,-4,-10,-59%*,-40*,
CN1CCc2nc3sc(C(=O)NC(C)(C)C)c(N)c3cc2C1,i,i,-3,.,-78,-3,.,.,
COc1ccc(C(=O)C2CCCN(Cc3cccc(C)n3)C2)c(OC)c1 (configuration not stated),i,i,-1,0,28,-4,.,.,
CC1CCCCN1Cc1c[nH]c2ccccc12 (configuration not stated),-5.7*,i,9,2,8,-7,i,i,
C/C(=N\N=C(N)N)c1ccccc1,-9.9*,i,-1,-3,37,5,18%*,i,
COc1cc(C=C2C(=O)NC(=O)NC2=O)ccc1OS(=O)(=O)c1ccccc1[N+](=O)[O-],-5.3*,i,4,2,30,10,55%*,i,
Cc1ccc2c(c1)C1CN(C)CCC1N2C(=O)Nc1cccc(C(F)(F)F)c1 (configuration not stated),-5.4*,i,-77,-13,12,-70*,23%*,i,
CC[C@H](C)/C=C(C)/C=C/C1=CC2=C(Cl)C(=O)[C@@](C)(OC(C)=O)C(=O)C2=CO1,i,i,0,.,.,-4,.,.,
CC(C)N1CCN(Cc2cccc3c2OCO3)CC1CCO (configuration not stated),i,i,13,-6,18,-18,.,.,
CCCc1[nH]nc2c1C1(C(=O)N(CC(N)=O)c3ccccc31)C(C(=O)OC)=C(N)O2 (configuration not stated),i,i,18,.,16,7,.,.,
COc1ccc(CCNCc2sccc2C)cc1OC,i,i,16,8,12,-1,.,.,
O=[N+]([O-])c1ccc(-c2ccccc2)c([As](=O)(O)O)c1,i,i,9,-4,39,-7,.,.,
COc1ccc(NC(=O)C2C3CCC(O3)C2C(=O)O)c(OC)c1 (configuration not stated),i,i,2,31,29,1,.,.,
CCNC(=O)[C@H]1O[C@@H](n2cnc3c(N)ncnc32)[C@H](O)[C@@H]1O,i,i,3,-2,20,-15,.,.,
CCC(C)/C=C(C)/C=C/C1=CC2=C(Cl)C(=O)C(C)(OC(C)=O)C(=O)C2=CO1 (configuration not stated),-8.4*,i,-9,-7,-12,-4,24%*,i,
Cc1ccc2c(c1)C1CN(C)CCC1N2C(=O)CCCN1C(=O)c2cccc3cccc(c23)C1=O (configuration not stated),-5.9*,i,-7,-14,-4,-1,50%*,i,
Cc1ccc(N2C(=O)NC(=O)/C(=C\C=C\c3ccco3)C2=O)cc1,i,i,39,-5,8,22,.,.,
SMILES,CHT inh,CHT allo act,HSF-1 act,Hep lipid drop,PHOSPHO1 block,HSF1 inh,CHT block conf,HEK293 MPD ctr,others
Cc1cc(/C=C2\C(=O)NC(=O)N(Cc3ccco3)C2=O)c(C)n1-c1ccc(C(=O)O)cc1,-6.3*,i,-4,0,24,1,61%*,i,
CC(=O)O[C@]1(C)C(=O)OC/C2=C/CN(C)CCC(OC(=O)[C@@](O)(C(C)O)C[C@H]1C)C2=O (some centres not stated),i,i,.,6,20,0,.,.,
Cc1ccc2c(c1)C1CN(C)CCC1N2C(=O)c1cccnc1Cl (configuration not stated),i,i,4,2,33,-3,.,.,
N=c1c[n+](CC23CC4CC(CC(C4)C2)C3)[n-]o1,-5.6*,i,4,.,-5,-3,37%*,i,
Oc1ccc(CC2CC3CCN2CC3)cc1O (configuration not stated),-16*,i,-3,.,6,-13,13%*,i,
CCOc1cc(C=C2C(=O)NC(=O)NC2=O)ccc1OS(=O)(=O)c1ccccc1,-7.3*,i,-8,21,15,-3,36%*,i,
C=CC[N+]1(C)C2CCC1CC(O)C2 (configuration not stated),i,i,1,10,-13,-6,.,.,
